One data set concerns mice. The experiment in a line: Multiple dose. The data set is classed as in vivo, mouse. The settings on record: IV daily for 5 days at 4, 2.7, 1.3 mg/kg, female mice. The gist of the method: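 Female heterozygous Foxn1nu/Foxn1+ mice, 5 per group, fasted overnight before dosing. Test compound given IV by lateral tail vein daily for 5 days, in 10% Solutol HS15 in sterile water at 0.01 ml/g body weight; a vehicle group was included. Body weights tracked before, during and after dosing over a 14 day observation period, followed by necropsy for gross pathology.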

Data set [1] has as its system pSTAT3 from IL-6 induction in a Cal33 cell line. The settings on record: read-out: IC50, inhibiting pSTAT3 from IL-6 induction; cited from earlier work.

The values below come from paper PMC5115981 (Cancer chemotherapy and pharmacology, 2016).

One may read the IC50 as the concentration that gives 50% inhibition.

In the case of `COc1ccc(C2=Nn3c(nnc3-c3cc(-c4ccc(Cl)cc4)n[nH]3)SC2C)cc1` (stereo not shown) [UPCDC-10205, 3-(3-(4-chlorophenyl)-1H-pyrazole-5-yl)-6-(4-methoxyphenyl)-7-methyl-7H-[1,2,4]triazolo[3,4-b][1,3,4]thiadiazine], in the data set with mice, the “body weights vs vehicle control group, multiple dose” value is “no statistical differences” and the “gross pathology upon necropsy, multiple dose” value was “no signs of gross pathology”. Moreover, the “signs or symptoms of toxicity, multiple dose” value in the data set with mice (14 day observation) is “not toxic”. The IC50 in data set [1] was 2.2 µM.
